Test results published in ChEMBL document CHEMBL1129371, “Bis tertiary amide inhibitors of the HIV-1 protease generated via protein structure-based iterative design” (J Med Chem, 1996).

Assays:
[1] = biological target: T1, Human immunodeficiency virus type 1 protease (Human immunodeficiency virus 1, UniProt Q72874); assay: Binding affinity against HIV-1 protease
[2] = tested on: Human immunodeficiency virus 1; assay: (§1) Effective dose against inhibition of HIV-1 protease in CEM cells; format: functional; conditions: Human immunodeficiency virus 1, CCRF-CEM; read-out: ED50 (the source's name)
Outline: (§2)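 HIV-1-induced killing of CEM-SS cells; cell viability read by MTT tetrazolium metabolism. ED50 = concentration giving 50% inhibition of HIV-1-induced cell death. Run at Southern Research Institute.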

[3] = tested on: CCRF-CEM; assay: Antiviral activity againsy HIV-1 in CEM cells; format: functional; conditions: Homo sapiens, read-out: ED50 (the source's name); outline: as §2
[4] = biological target: T1, Human immunodeficiency virus type 1 protease; assay: Compound was tested for binding affinity against HIV protease
[5] = Toxic concentration at which 50% of CEM-SS cells were viable (uninfected with virus) as determined by metabolism of MTT in(uM).; format: toxicity, cell-based; conditions: human, read-out: TC50 (the source's name)
Outline: (§3)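 Uninfected CEM-SS cells; viability read by MTT metabolism. TC50 = concentration giving 50% reduction in number of viable cells; reported in μM.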

[6] = Pharmacokinetic parameter Cmax determined after intravenous administration of 50 mg/kg to rat; format: ADME, organism-based; design: dose 50 mg/kg, route intravenous; conditions: in vivo
[7] = Pharmacokinetic parameter Cmax determined after oral administration of 50 mg/kg to rat; format: ADME, organism-based; design: dose 50 mg/kg, route oral; conditions: in vivo
[8] = Maximal concentration in monkey plasma after 25 mg/kg oral dose; format: ADME, organism-based; design: dose 25 mg/kg, route oral; conditions: simiiformes
[9] = Fraction of compound bio available orally in rat at dosage 50(mg/kg) by po administration; format: ADME, organism-based; conditions: in vivo
[10] = Pharmacokinetic parameter half life determined after oral administration of 15 mg/kg to dog; format: ADME, organism-based, Canis lupus familiaris; design: dose 15 mg/kg, route oral; conditions: in vivo
[11] = Pharmacokinetic parameter half life determined after intravenous administration of 50 mg/kg to rat; format: ADME, organism-based; design: dose 50 mg/kg, route intravenous; conditions: in vivo
[12] = Pharmacokinetic parameter Cmax determined after oral administration of 15 mg/kg to dog; conditions: in vivo
[13] = Pharmacokinetic parameter Cmax determined after intravenous administration of 60 mg/kg to rat; format: ADME, organism-based; design: dose 60 mg/kg, route intravenous; conditions: in vivo
[14] = Pharmacokinetic parameter half life determined after intravenous administration of 60 mg/kg to rat; format: ADME, organism-based; design: dose 60 mg/kg, route intravenous; conditions: in vivo
[15] = tested on: Rattus norvegicus; assay: Fraction of compound bio available orally in rat at dosage 50(mg/kg) by po administration.; conditions: in vivo
[16] = Pharmacokinetic parameter Cmax determined after intravenous administration of 25 mg/kg to monkey; format: ADME, organism-based; design: dose 25 mg/kg, route intravenous; conditions: simiiformes, in vivo
[17] = Pharmacokinetic parameter Cmax determined after peroral administration of 25 mg/kg to monkey; format: ADME, organism-based; design: dose 25 mg/kg, route oral; conditions: simiiformes, in vivo, po
[18] = Pharmacokinetic parameter Cmax determined after peroral administration of 50 mg/kg to rat; format: ADME, organism-based; design: dose 50 mg/kg, route oral; conditions: in vivo, po
[19] = Fraction of compound bio available orally in dog at dosage 15(mg/kg) by po administration.; format: ADME, organism-based, Canis lupus familiaris; conditions: in vivo
[20] = Fraction of compound bio available orally in dog at dosage 30(mg/kg) by po administration.; format: ADME, organism-based, Canis lupus familiaris; conditions: in vivo
[21] = Oral bioavailability in rat (dose 50 mg/kg); format: ADME, organism-based; conditions: in vivo
[22] = Pharmacokinetic parameter half life determined after peroral administration of 25 mg/kg to monkey; format: ADME, organism-based; design: dose 25 mg/kg, route oral; conditions: simiiformes, in vivo, po
[23] = Pharmacokinetic parameter half life determined after intravenous administration of 15 mg/kg to dog; format: ADME, organism-based, Canis lupus familiaris; design: dose 15 mg/kg, route intravenous; conditions: in vivo
[24] = Pharmacokinetic parameter half life determined after intravenous administration of 25 mg/kg to monkey; format: ADME, organism-based; design: dose 25 mg/kg, route intravenous; conditions: simiiformes, in vivo
[25] = Pharmacokinetic parameter Cmax determined after oral administration of 30 mg/kg to dog; conditions: in vivo
[26] = Fraction of compound bio available orally in monkey at dosage 25(mg/kg) by po administration.; conditions: primates, in vivo
[27] = Pharmacokinetic parameter Cmax determined after oral administration of 30 mg/kg abd antacid (CaCO3 dosed orally 10 min prior to and 60 min postdosing) to dog; conditions: in vivo
[28] = Pharmacokinetic parameter half life determined after peroral administration of 30 mg/kg abd antacid (CaCO3 dosed orally 10 min prior to and 60 min postdosing) to dog; conditions: in vivo, po
[29] = Toxic concentration at which 50% of CEM-SS cells were viable (uninfected with virus) as determined by metabolism of MTT; format: toxicity, cell-based; conditions: human, read-out: TC50 (the source's name); outline: as §3
[30] = Pharmacokinetic parameter Cmax determined after peroral administration of 15 mg/kg to dog; conditions: in vivo, po
[31] = Pharmacokinetic parameter half life determined after peroral administration of 15 mg/kg to dog; conditions: in vivo, po
[32] = Pharmacokinetic parameter Cmax determined after peroral administration of 15 mg/kg to dog; format: ADME, organism-based, Canis lupus familiaris; design: dose 15 mg/kg, route oral; conditions: in vivo, po
[33] = Pharmacokinetic parameter Cmax determined after peroral administration of 25 mg/kg to monkey; No levels; format: ADME, organism-based; design: dose 25 mg/kg, route oral; conditions: simiiformes, in vivo, po
[34] = tested on: Rattus norvegicus; assay: Pharmacokinetic parameter Cmax determined after oral administration of 50 mg/kg to rat; No levels; format: ADME, organism-based; design: dose 50 mg/kg, route oral; conditions: in vivo
[35] = tested on: CEM-SS; assay: as §1; format: functional; conditions: Homo sapiens, read-out: ED50 (the source's name); outline: as §2
[36] = Toxic concentration at which 50% of CEM-SS cells were viable (uninfected with virus) as determined by metabolism of MTT in(uM); format: toxicity, cell-based; conditions: human, read-out: TC50 (the source's name); outline: as §3

CCC1(N(CCO)C(=O)c2ccccc2CCC(O)Cc2ccc(C)cc2C(=O)N(CCO)C(C)(C)C2CCOCC2)CCCC1 (configuration not stated)
Ki [1]: 35 nM
EC50 [2]: 1110 nM

CCN(C(=O)c1ccccc1CC(O)CCc1ccccc1C(=O)N(CCO)C1(CC)CCCC1)C(C)(C)c1ccccc1 (configuration not stated)
Ki [1]: 51 nM
EC50 [2]: 1700 nM

CCC1(N(CCO)C(=O)c2ccccc2CCC(O)Cc2ccc(C)cc2C(=O)N(CC2COC(C)(C)OC2)C(C)(C)c2ccccc2)CCCC1 (configuration not stated)
EC50 [3]: 590 nM
Ki [4]: 4 nM

CC(C)(C)NC(=O)c1ccccc1CCC(O)Cc1ccccc1C(=O)NC(C)(C)C (configuration not stated)
Ki [1]: 20000 nM

CC(C)(C)N(CCO)C(=O)c1ccccc1CCC(O)Cc1ccccc1C(=O)N(CCO)C(C)(C)C (configuration not stated)
CC50 [5]: > 150000 nM
EC50 [2]: 36000 nM

Cc1ccc(CC(O)CCc2ccccc2C(=O)N(CCO)C(C)(C)c2ccccc2)c(C(=O)N(CCO)C(C)(C)c2ccccc2)c1 (configuration not stated)
Cmax [6]: 88900 ng/mL
Cmax [7]: 1200 ng/mL
Cmax [8]: 860 ng/mL
bioavailability [9]: 34%
half-life [10]: 2.07 h
Ki [1]: 18 nM
half-life [11]: 0.5 h
EC50 [2]: 810 nM
Cmax [12]: 390 ng/mL

CCC1(N(CCO)C(=O)c2ccccc2CCC(O)Cc2ccc(C)cc2C(=O)N(CCO)C2(c3ccccc3)CCCC2)CCCC1 (configuration not stated)
Ki [1]: 0.4 nM
EC50 [2]: 790 nM

CC(C)(C)N(CCO)C(=O)c1ccccc1CCC(O)Cc1ccccc1C(=O)N(CCO)C(C)(C)c1ccccc1 (configuration not stated)
CC50 [5]: > 150000 nM
Ki [1]: 90 nM
EC50 [2]: 3400 nM

CCC1(N(CCO)C(=O)c2ccccc2CCC(O)Cc2ccc(C)cc2C(=O)N(CCO)C(C)(C)c2ccc(OCc3cccnc3)cc2)CCCC1 (configuration not stated)
Cmax [13]: 87200 ng/mL
Cmax [7]: 860 ng/mL
half-life [14]: 1 h
Ki [1]: 2 nM
EC50 [2]: 650 nM
bioavailability [15]: 5%

CCC1(N(CCO)C(=O)c2ccccc2CCC(O)Cc2ccc(C)cc2C(=O)N(CCO)C(C)(C)c2ccccc2)CCCC1 (configuration not stated)
Cmax [16]: 18300 ng/mL
Cmax [6]: 88400 ng/mL
Cmax [17]: 1910 ng/mL
Cmax [18]: 2780 ng/mL
bioavailability [19]: 3%
bioavailability [20]: 33%
bioavailability [21]: 39%
half-life [22]: 1.07 h
half-life [23]: 0.24 h
half-life [24]: 1.08 h
CC50 [5]: 103000 nM
Ki [1]: 8 nM
half-life [11]: 1.3 h
EC50 [2]: 780 nM
Cmax [25]: 690 ng/mL
bioavailability [26]: 32%
Cmax [27]: 3260 ng/mL
half-life [28]: 0.52 h

Cc1ccc(CC(O)CCc2ccccc2C(=O)N(CCO)C(C)(C)C)c(C(=O)N(CCO)C(C)(C)c2ccccc2)c1 (configuration not stated)
Ki [1]: 63 nM
EC50 [2]: 4200 nM

CC(C)(C)NC(=O)c1ccccc1C[C@@H](O)[C@H](Cc1ccccc1)NC(=O)[C@H](CC(N)=O)NC(=O)c1cnc2ccccc2c1
CC50 [29]: 122000 nM
EC50 [2]: 20 nM

CC(C)(C)N(CCO)C(=O)c1ccccc1CCC(O)Cc1ccccc1C(=O)N(CCO)C(C)(C)c1ccc2ccccc2c1 (configuration not stated)
Ki [1]: 145 nM
EC50 [2]: 7200 nM

CCC1(N(CCO)C(=O)c2ccccc2CCC(O)Cc2ccc(C)cc2C(=O)N(CC(CO)CO)C(C)(C)c2ccccc2)CCCC1 (configuration not stated)
Cmax [6]: 52200 ng/mL
Cmax [7]: 1160 ng/mL
Cmax [17]: 810 ng/mL
bioavailability [21]: 7%
Ki [1]: 10 nM
half-life [11]: 1 h
EC50 [2]: 950 nM
Cmax [30]: 1170 ng/mL
half-life [31]: 0.34 h

CC(C)(C)N(CCO)C(=O)c1ccccc1CCC(O)Cc1ccccc1C(=O)N(CCO)C(C)(C)Cc1ccccc1 (configuration not stated)
Ki [1]: 1300 nM

CCC1(N(CCO)C(=O)c2ccccc2CCC(O)Cc2ccc(Cl)cc2C(=O)N(CCO)C(C)(C)c2ccccc2)CCCC1 (configuration not stated)
Cmax [6]: 111000 ng/mL
Cmax [7]: 1400 ng/mL
Cmax [32]: 590 ng/mL
Cmax [33]: No levels
bioavailability [21]: 31%
CC50 [5]: 97000 nM
Ki [1]: 2 nM
half-life [11]: 1.7 h
EC50 [2]: 720 nM

CCC1(N(CCO)C(=O)c2ccccc2CCC(O)Cc2ccc(C)cc2C(=O)N(CCO)C(C)(C)c2ccc(O)cc2)CCCC1 (configuration not stated)
Cmax [6]: 41300 ng/mL
Cmax [34]: No levels
bioavailability [21]: 0%
Ki [1]: 6 nM
half-life [11]: 1.4 h
EC50 [2]: 880 nM

CC(C)(C)N(CCO)C(=O)c1ccccc1CC(O)CSc1ccccc1C(=O)N(CCO)C(C)(C)C (configuration not stated)
Ki [1]: 18000 nM

CC(C)(C)NC(=O)[C@@H]1C[C@@H]2CCCC[C@@H]2CN1C[C@@H](O)[C@H](Cc1ccccc1)NC(=O)[C@H](CC(N)=O)NC(=O)c1cnc2ccccc2c1
CC50 [29]: > 10000 nM
Ki [4]: 0.9 nM
EC50 [35]: 2 nM

Cc1ccc(CCC(O)Cc2ccccc2C(=O)N(CCO)C(C)(C)c2ccccc2)c(C(=O)N(CCO)C(C)(C)C)c1 (configuration not stated)
Ki [1]: 150 nM
EC50 [2]: 4900 nM

CC(C)(C)NC(=O)c1ccccc1SCC(O)Cc1ccccc1C(=O)N(CCO)C(C)(C)C (configuration not stated)
Ki [1]: 34000 nM

CCC1(N(CCO)C(=O)c2ccccc2CCC(O)Cc2ccc(C)cc2C(=O)N(CCO)C(C)(C)c2ccc(OCCN3CCOCC3)cc2)CCCC1 (configuration not stated)
Ki [1]: 9 nM
EC50 [2]: 840 nM

CC(C)(c1ccccc1)N(CCO)C(=O)c1ccccc1CCC(O)Cc1ccccc1C(=O)N(CCO)C(C)(C)c1ccccc1 (configuration not stated)
CC50 [36]: 122000 nM
Ki [1]: 21 nM
EC50 [2]: 2200 nM

CCCC(CC)(CC)N(CCO)C(=O)c1cc(C)ccc1CC(O)CCc1ccccc1C(=O)N(CCO)C1(CC)CCCC1 (configuration not stated)
Ki [1]: 6 nM
EC50 [2]: 1370 nM

CCC1(N(CCO)C(=O)c2ccccc2CCC(O)Cc2ccc(C)cc2C(=O)N(CCC(O)CO)C(C)(C)c2ccccc2)CCCC1 (configuration not stated)
Cmax [6]: 111000 ng/mL
Cmax [7]: 840 ng/mL
bioavailability [21]: 2%
Ki [1]: 10 nM
half-life [11]: 1.3 h
EC50 [2]: 860 nM

CCCC(CC)(CC)N(CCO)C(=O)c1ccccc1CC(O)CCc1ccccc1C(=O)N(CCO)C(C)(C)C (configuration not stated)
Ki [1]: 110 nM
EC50 [2]: 3700 nM

CC(C)(C)N(CCO)C(=O)c1ccccc1CCC(O)Cc1ccccc1C(=O)N(CCO)[C@@]12CCCC[C@@H]1CCC2 (relative stereo)
Ki [1]: 64 nM
EC50 [2]: 7600 nM
